A short description of test [1]: Her2 expression decrease, cell viability multiplex – SKBR3 breast tumor cells, AlphaScreen, ATP viability, primary screen (AID 461;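 active = Her2 level under about 52% in both replicate screens, with viability over 70% of control, limit read from the data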;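 for Her2 level: lower value means less Her2 protein in the cells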;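 for viability: percent of carrier control wells set as 100% viability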). As to conditions: SKBR3 Her2 protein level, 18-24 h, measured here: SKBR3 viability, ATP luminescence, at 10 µM. A general note: Alpha assays give light when donor and acceptor beads are brought close together.
Test [2] has as its target Receptor tyrosine-protein kinase erbB-2 (Homo sapiens) (UniProt P04626). The test is described as above. As to conditions: 18-24 h, at 10 µM, stronger effect = lower value.
The nature of test [3]: reduced viability of SK-BR-3 breast cancer cells – cell-based, 24 h, human, pilot screen (AID 572;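 active = viability at or below 10% of carrier control in both of two separate runs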;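 note: compound exposure lasted between 18 and 24 h rather than exactly 24 h; 100% = carrier-treated control wells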). As to conditions: SK-BR-3 viability, CellTiter-Glo luminescence, at 10 µM, stronger effect = lower value. On the technique in general: In ATP-based viability assays light output follows the ATP content of the culture.
A short description of test [4]: HUVEC growth inhibition – cell-based, human, primary screen (AID 575;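 active = viability at or below 30% in both replicate assays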;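 note: 100% = median of untreated cell wells with 0.1% DMSO on each plate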). As to conditions: HUVEC proliferation, CellTiter-Glo luminescence, 72 h; at 10 µM; stronger effect = lower value. In short, it runs like this: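 Assay system: primary human umbilical vein endothelial cells / Buffer or medium: endothelial basal medium with 2% FBS plus growth supplements / Compound dosing: one dose, 10 µM final, 0.1% DMSO / Timing: 72 h treatment at 37 °C / Signal: CTG luminescence / Benchmarks: 32 DMSO-only cell-control wells (high), 32 MePR drug-control wells (low) per plate / Plate: collagen-coated 384-well format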

Test [5] is described as follows: H69AR cell proliferation blockers – human, duplicate replicates, primary screen (AID 580).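 Note: 100% = mean luminescence of untreated wells and 0% = no signal.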 As to conditions: H69AR lung tumor cells viability, ATP luminescence, 72 h; at 10 µM; stronger effect = lower value.
Test [6] is described as follows: MRP1 drug-resistance reversers in H69AR cells – cell-based, doxorubicin co-treatment, pilot screen (AID 601;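 active = viability loss from added drug above about 55%, and viability with drug at most 40%, in both replicates, limit read from the data, passing the limit was not always enough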). As to conditions: CellTiter-Glo, 72 h, at 10 µM; for differential viability (reversal): stronger effect = higher value.
Test [7] in a line: yeast transport mutant growth inhibition pilot in 384-well plates, post-Golgi transport modulator project (AID 636; in the data active = inhibition above about 31%). As to conditions: absorbance 615 nm, about 18 h, stronger effect = higher value.
A short description of test [8]: growth suppression of yeast trafficking mutant, preliminary HTS, modulators of trafficking downstream of Golgi apparatus project, 1536-format plate, OD 615 nm (AID 637; in the data active = inhibition above about 30%). As to conditions: yeast transport mutant growth, absorbance 615 nm, 18 h; stronger effect = higher value.
[9] abbreviates: H69AR cells + 2 uM doxorubicin, measured here: viability with 2 uM doxorubicin, stronger effect = lower value.
[10] abbreviates: H69AR cells, compound alone cytotoxicity.

Broadly, the viability is a read-out of living cells in per cent, often relative to untreated cells. As a reminder, the inhibition is the relative decrease from the control value, in per cent.

Activity calls are given as the source filed them.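 Rule for the calls, unless noted: active = viability at or under a set limit in both replicates, limit being median viability minus 3 SD (cut at about 48% in these data, passing the limit was not always enough); inconclusive = at or under the limit in just one replicate; inactive = at or above the limit in both replicates.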

Sequence of Receptor tyrosine-protein kinase erbB-2 (Homo sapiens) (P04626 whole entry, looked up): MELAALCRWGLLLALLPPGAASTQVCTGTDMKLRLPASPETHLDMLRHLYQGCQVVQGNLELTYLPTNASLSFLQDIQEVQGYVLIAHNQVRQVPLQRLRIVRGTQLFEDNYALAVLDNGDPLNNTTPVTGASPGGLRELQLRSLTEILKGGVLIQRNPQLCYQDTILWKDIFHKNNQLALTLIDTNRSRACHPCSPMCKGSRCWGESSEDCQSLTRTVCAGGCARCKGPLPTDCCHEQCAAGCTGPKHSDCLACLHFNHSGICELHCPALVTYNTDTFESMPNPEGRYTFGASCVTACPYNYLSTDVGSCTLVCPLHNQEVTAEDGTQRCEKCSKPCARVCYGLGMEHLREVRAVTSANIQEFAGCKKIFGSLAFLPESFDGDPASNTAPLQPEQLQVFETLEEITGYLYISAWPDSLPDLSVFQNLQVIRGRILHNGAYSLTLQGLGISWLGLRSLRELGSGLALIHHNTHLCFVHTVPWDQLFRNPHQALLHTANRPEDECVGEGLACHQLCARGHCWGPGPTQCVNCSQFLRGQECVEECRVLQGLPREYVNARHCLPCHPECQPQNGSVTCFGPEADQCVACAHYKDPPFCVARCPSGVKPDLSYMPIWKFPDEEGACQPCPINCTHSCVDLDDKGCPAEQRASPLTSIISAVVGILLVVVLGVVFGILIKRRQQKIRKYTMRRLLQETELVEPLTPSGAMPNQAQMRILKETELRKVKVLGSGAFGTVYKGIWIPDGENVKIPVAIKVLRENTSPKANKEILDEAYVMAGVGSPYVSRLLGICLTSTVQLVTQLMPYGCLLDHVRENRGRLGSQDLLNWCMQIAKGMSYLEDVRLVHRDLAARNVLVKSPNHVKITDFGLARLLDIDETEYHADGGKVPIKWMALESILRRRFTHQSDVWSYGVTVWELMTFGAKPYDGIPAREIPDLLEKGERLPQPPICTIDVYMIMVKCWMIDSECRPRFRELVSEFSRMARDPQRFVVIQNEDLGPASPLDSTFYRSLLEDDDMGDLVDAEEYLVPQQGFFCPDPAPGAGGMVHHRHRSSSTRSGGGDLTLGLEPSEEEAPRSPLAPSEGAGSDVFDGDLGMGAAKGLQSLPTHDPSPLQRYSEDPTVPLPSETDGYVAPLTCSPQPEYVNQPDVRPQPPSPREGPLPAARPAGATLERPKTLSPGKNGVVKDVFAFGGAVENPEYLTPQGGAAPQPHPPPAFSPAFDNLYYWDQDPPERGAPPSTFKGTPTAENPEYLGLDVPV

As for `COc1ccc(OC)c(C2=Nn3c(nnc3C3CCCCC3)SC2)c1`, the viability in test [1] was 94%; in test [3] it was 94% (inactive); in test [4], 75.4% (inactive); in test [5], 78.1% (inactive); in test [6] (setting [9]) it was 78%; in test [6] (setting [10]) it was 78.1%. Besides, the Her2 level in test [2] is 104% (inactive). The differential viability (reversal) in test [6] (H69AR cells + 2 uM doxorubicin) is 0.07% (inactive). Moreover, the inhibition in test [7] was 5.92% (inactive); in test [8], 3.06% (inactive).

`Nc1ncnc(Nc2ccccc2C(F)(F)F)n1`: the viability in test [1] is 93.5%; in test [3] it was 93.5% (inactive); in test [4], 99.5% (inactive); in test [5] it was 95.6% (inactive); in test [6] (setting [9]), 93.3%; in test [6] (setting [10]), 95.6%. For the same compound, the Her2 level in test [2] was 110% (inactive). Also, in test [6] (H69AR cells + 2 uM doxorubicin), the differential viability (reversal) is 2.26% (inactive). In addition, the inhibition in test [7] is 5.19% (inactive); in test [8] it was -11.2% (inactive).

Consider `COc1ccc(C(c2nnnn2C2CCCC2)N2CCN(C3CCCC3)CC2)cc1OC` (stereo not given), for which the viability in test [1] is 89.5%; in test [3] it was 89.5% (inactive); in test [4], 84.7% (inactive); in test [5] it was 106% (inactive); in test [6] (setting [9]) it was 77.7%; in test [6] (setting [10]), 106%. The Her2 level in test [2] was 84% (inactive). Moreover, the differential viability (reversal) in test [6] (H69AR cells + 2 uM doxorubicin) is 28.3% (inactive). In addition, the inhibition in test [7] was -7.26% (inactive); in test [8], -2.22% (inactive).

As to `Cc1cccc(-c2nnn(CC/C(N)=N/O)n2)c1`, the viability in test [1] is 85%; in test [3], 85% (inactive); in test [4], 85.3% (inactive); in test [5], 104% (inactive); in test [6] (setting [9]) it was 105%; in test [6] (setting [10]) it was 104%. The Her2 level in test [2] is 84.5% (inactive). Besides, the differential viability (reversal) in test [6] (H69AR cells + 2 uM doxorubicin) was -1.3% (inactive). In addition, the inhibition in test [7] is -2.53% (inactive); in test [8], -0.16% (inactive).

With `CCOC(=O)C1(C)NC(c2ccc(OC)c(OC)c2)C2C(=O)N(CC)C(=O)C21` (stereo not given), the viability in test [1] was 96.5%; in test [3], 96.5% (inactive); in test [4], 89.2% (inactive); in test [5], 101% (inactive); in test [6] (setting [9]), 93.8%; in test [6] (setting [10]), 101%. Further, the Her2 level in test [2] was 106% (inactive). Moreover, the differential viability (reversal) in test [6] (H69AR cells + 2 uM doxorubicin) is 7.14% (inactive). The inhibition is -0.41% (inactive) in test [7] and -1.27% (inactive) in test [8].

`Cc1sc2ncnc(OCC(=O)N3CCN(S(=O)(=O)c4ccc(Cl)cc4)CC3)c2c1C`: the viability in test [1] was 92.5%; in test [3] it was 92.5% (inactive); in test [4], 89.2% (inactive); in test [5] it was 84.8% (inactive); in test [6] (setting [9]) it was 84%; in test [6] (setting [10]) it was 84.8%. The Her2 level in test [2] is 86% (inactive). The differential viability (reversal) in test [6] (H69AR cells + 2 uM doxorubicin) is 0.87% (inactive). The inhibition in test [7] is 0.53% (inactive); in test [8], -0.91% (inactive).

As for `COC(=O)C1(C)NC(c2ccco2)C2C(=O)N(c3ccc(C)cc3)C(=O)C21` (stereo not given), the viability was 106% in test [1]; 106% (inactive) in test [3]; 96.6% (inactive) in test [4]; 91.5% (inactive) in test [5]; 94.5% in test [6] (setting [9]); 91.5% in test [6] (setting [10]). In test [2], the Her2 level was 95% (inactive). Moreover, in test [6] (H69AR cells + 2 uM doxorubicin), the differential viability (reversal) is -3% (inactive). Besides, the inhibition in test [7] is -5.27% (inactive); in test [8] it was -3.83% (inactive).

As to `O=C(C1CCCN(S(=O)(=O)c2cnc[nH]2)C1)N1CC(=O)N(CCc2ccccc2)C(=O)C1` (stereo not given), the viability in test [1] was 93.5%; in test [3] it was 93.5% (inactive); in test [4], 105% (inactive); in test [5], 95% (inactive); in test [6] (setting [9]), 99.7%; in test [6] (setting [10]), 95%. Further, the Her2 level in test [2] is 92% (inactive). For the same compound, the differential viability (reversal) in test [6] (H69AR cells + 2 uM doxorubicin) was -4.7% (inactive). In addition, the inhibition is -0.8% (inactive) in test [7] and 21.6% (inactive) in test [8].

For `O=C(O)COc1ccc2occ(C(=O)c3ccccc3)c2c1`, the viability in test [1] is 102%; in test [3], 102% (inactive); in test [4] it was 100% (inactive); in test [5] it was 93.9% (inactive); in test [6] (setting [9]) it was 92.9%; in test [6] (setting [10]), 93.9%. Also, the Her2 level in test [2] is 95.5% (inactive). In test [6] (H69AR cells + 2 uM doxorubicin), the differential viability (reversal) was 1.01% (inactive). The inhibition is -3.55% (inactive) in test [7] and 7.21% (inactive) in test [8].

Take `COc1ccc(C2(CN(C(C)=O)C(C)=O)CCCC2)cc1OC`: the viability in test [1] was 89.5%; in test [3], 89.5% (inactive); in test [4] it was 114% (inactive); in test [5] it was 90.4% (inactive); in test [6] (setting [9]), 88.7%; in test [6] (setting [10]), 90.4%. Besides, in test [2], the Her2 level is 93% (inactive). Also, in test [6] (H69AR cells + 2 uM doxorubicin), the differential viability (reversal) was 1.69% (inactive). Moreover, the inhibition in test [7] was -4.8% (inactive); in test [8], -4.92% (inactive).

Take `COCCSc1ccccc1C(=O)Nc1cc(C)on1`: the viability in test [1] is 91%; in test [3], 91% (inactive); in test [4], 95.4% (inactive); in test [5] it was 94.5% (inactive); in test [6] (setting [9]), 89.8%; in test [6] (setting [10]) it was 94.5%. Further, the Her2 level in test [2] is 90% (inactive). The differential viability (reversal) in test [6] (H69AR cells + 2 uM doxorubicin) was 4.69% (inactive). Besides, the inhibition in test [7] was 0.39% (inactive); in test [8], -2.74% (inactive).

With `CCOc1ccc(C(=O)N2CCC(C(=O)c3ccc4c(c3)OCCO4)CC2)cc1`, the viability in test [1] is 84.5%; in test [3] it was 84.5% (inactive); in test [4], 77.8% (inactive); in test [5] it was 86.3% (inactive); in test [6] (setting [9]), 86.1%; in test [6] (setting [10]) it was 86.3%. For the same compound, in test [2], the Her2 level was 79.5% (inactive). Moreover, in test [6] (H69AR cells + 2 uM doxorubicin), the differential viability (reversal) was 0.19% (inactive). For the same compound, the inhibition in test [7] is -4.61% (inactive); in test [8], -6.91% (inactive).

`CCCCCc1c(O)nc(SCC(=O)NCC2CCCO2)[nH]c1=O` (stereo not given): the viability in test [1] is 96%; in test [3], 96% (inactive); in test [4] it was 96.9% (inactive); in test [5], 105% (inactive); in test [6] (setting [9]) it was 93%; in test [6] (setting [10]), 105%. In addition, the Her2 level in test [2] was 110% (inactive). In addition, the differential viability (reversal) in test [6] (H69AR cells + 2 uM doxorubicin) is 12.2% (inactive). For the same compound, the results for the inhibition in test [7] and in test [8] were 0% (inactive) and -3.81% (inactive), respectively.

`CC(=O)N(C(C)=O)c1cccc2c(N(C(C)=O)C(C)=O)cccc12`: the viability was 106% in test [1]; 106% (inactive) in test [3]; 97.4% (inactive) in test [4]; 91.7% (inactive) in test [5]; 94.5% in test [6] (setting [9]); 91.7% in test [6] (setting [10]). For the same compound, the Her2 level in test [2] is 94% (inactive). In addition, in test [6] (H69AR cells + 2 uM doxorubicin), the differential viability (reversal) was -2.88% (inactive). Also, the inhibition was -4.29% (inactive) in test [7] and -6% (inactive) in test [8].

Turning to `COc1ccc(CCn2c(-c3ccco3)nc3nc4ccccc4nc32)cc1`, the viability in test [1] was 108%; in test [3], 108% (inactive); in test [4] it was 62.8% (inactive); in test [5], 25.6% (active); in test [6] (setting [9]), 55.4%; in test [6] (setting [10]), 25.6%. Also, the Her2 level in test [2] was 110% (inactive). Moreover, the differential viability (reversal) in test [6] (H69AR cells + 2 uM doxorubicin) is -29.9% (inactive). In addition, the figures for the inhibition in test [7] and in test [8] were -1.62% (inactive) and 1.31% (inactive), respectively.

On to `CCOCCCNC(=O)CS(=O)(=O)Cc1nc(-c2cccc(OC)c2)oc1C`, for which the viability in test [1] was 128%; in test [3] it was 128% (inactive); in test [4], 88.4% (inactive); in test [5] it was 84% (inactive); in test [6] (setting [9]), 87.8%; in test [6] (setting [10]) it was 84%. The Her2 level in test [2] is 92% (inactive). For the same compound, the differential viability (reversal) in test [6] (H69AR cells + 2 uM doxorubicin) was -3.73% (inactive). For the same compound, the figures for the inhibition in test [7] and in test [8] were -4.81% (inactive) and 5.24% (inactive), respectively.

The values above are taken from PubChem BioAssay.
